Laboratory results reported in ChEMBL document CHEMBL3868627, “Radical scavenging and antibacterial activity of caffemides against gram positive, gram negative and clinical drug resistance bacteria” (Bioorg Med Chem Lett, 2016).

Assays:
Type in all cases: functional
Staphylococcus aureus [1] = experiment: Antibacterial activity against Staphylococcus aureus ATCC 25923 measured after 24 hrs by serial dilution method
Staphylococcus aureus [2] = experiment: Antibacterial activity against methicillin-resistant Staphylococcus aureus ATCC 43300 measured after 24 hrs by serial dilution method
[3] = tested on: Mycolicibacterium smegmatis; experiment: Bactericidal activity against Mycobacterium smegmatis MC2 155 ATCC 700084 at 50 ug/ml measured after 6 hrs by serial dilution method relative to control
Summary of the method: (§1)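 Bacteria were exposed to test compound over a range of µg/ml concentrations. Viable bacteria were counted by colony forming unit (CFU) assay at set time points (6 h and 24 h for M. smegmatis and S. aureus strains), and untreated bacteria served as the control. Percentage of population killed was calculated relative to the untreated control. Values are means ± S.D of three independent trials.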

[4] = tested on: Mycolicibacterium smegmatis; experiment: Bactericidal activity against Mycobacterium smegmatis MC2 155 ATCC 700084 at 50 ug/ml measured after 24 hrs by serial dilution method relative to control; summary of the method: as §1
Staphylococcus aureus [5] = experiment: Bactericidal activity against methicillin-resistant Staphylococcus aureus ATCC 43300 at 50 ug/ml measured after 24 hrs by serial dilution method relative to control; summary of the method: as §1
Staphylococcus aureus [6] = experiment: Bactericidal activity against methicillin-resistant Staphylococcus aureus ATCC 43300 at >100 ug/ml measured after 6 and 24 hrs by serial dilution method relative to control; summary of the method: as §1
[7] = tested on: Mycolicibacterium smegmatis; experiment: Antibacterial activity against Mycobacterium smegmatis MC2 155 ATCC 700084 assessed as colony forming units at 1 ug/ml measured after 6 hrs by serial dilution method (reference value: 70 +/- 1.73 10^3CFU); summary of the method: as §1
[8] = tested on: Mycolicibacterium smegmatis; experiment: Antibacterial activity against Mycobacterium smegmatis MC2 155 ATCC 700084 assessed as colony forming units at 50 ug/ml measured after 6 hrs by serial dilution method (reference value: 70 +/- 1.73 10^3CFU); summary of the method: as §1
[9] = tested on: Mycolicibacterium smegmatis; experiment: Antibacterial activity against Mycobacterium smegmatis MC2 155 ATCC 700084 assessed as colony forming units at 10 ug/ml measured after 24 hrs by serial dilution method (reference value: 84 +/- 4.35 10^3CFU); summary of the method: as §1
[10] = tested on: Mycolicibacterium smegmatis; experiment: Antibacterial activity against Mycobacterium smegmatis MC2 155 ATCC 700084 assessed as colony forming units at 50 ug/ml measured after 24 hrs by serial dilution method (reference value: 84 +/- 4.35 10^3CFU); summary of the method: as §1
[11] = tested on: Mycolicibacterium smegmatis; experiment: Antibacterial activity against Mycobacterium smegmatis MC2 155 ATCC 700084 assessed as colony forming units at 200 ug/ml measured after 24 hrs by serial dilution method (reference value: 84 +/- 4.35 10^3CFU); summary of the method: as §1
[12] = tested on: Mycolicibacterium smegmatis; experiment: Antibacterial activity against Mycobacterium smegmatis MC2 155 ATCC 700084 assessed as colony forming units at 500 ug/ml measured after 24 hrs by serial dilution method (reference value: 84 +/- 4.35 10^3CFU); summary of the method: as §1
Pseudomonas aeruginosa [13] = experiment: Antibacterial activity against Pseudomonas aeruginosa PAO1 ATCC 15692 assessed as colony forming units at 10 ug/ml measured after 1 hr by serial dilution method (reference value: 85.33 +/- 4.04 10^8CFU)
Pseudomonas aeruginosa [14] = experiment: Antibacterial activity against Pseudomonas aeruginosa PAO1 ATCC 15692 assessed as colony forming units at 300 ug/ml measured after 1 hr by serial dilution method (reference value: 85.33 +/- 4.04 10^8CFU)
Pseudomonas aeruginosa [15] = experiment: Antibacterial activity against Pseudomonas aeruginosa PAO1 ATCC 15692 assessed as colony forming units at 1 ug/ml measured after 3 hr by serial dilution method (reference value: 141.66 +/- 7.5 10^8CFU)
Pseudomonas aeruginosa [16] = experiment: Antibacterial activity against Pseudomonas aeruginosa PAO1 ATCC 15692 assessed as colony forming units at 10 ug/ml measured after 3 hr by serial dilution method (reference value: 141.66 +/- 7.5 10^8CFU)
Pseudomonas aeruginosa [17] = experiment: Antibacterial activity against Pseudomonas aeruginosa PAO1 ATCC 15692 assessed as colony forming units at 50 ug/ml measured after 3 hr by serial dilution method (reference value: 141.66 +/- 7.5 10^8CFU)
Pseudomonas aeruginosa [18] = experiment: Antibacterial activity against Pseudomonas aeruginosa PAO1 ATCC 15692 assessed as colony forming units at 200 ug/ml measured after 3 hr by serial dilution method (reference value: 141.66 +/- 7.5 10^8CFU)
Pseudomonas aeruginosa [19] = experiment: Antibacterial activity against Pseudomonas aeruginosa PAO1 ATCC 15692 assessed as colony forming units at 300 ug/ml measured after 3 hr by serial dilution method (reference value: 141.66 +/- 7.5 10^8CFU)
Pseudomonas aeruginosa [20] = experiment: Antibacterial activity against Pseudomonas aeruginosa PAO1 ATCC 15692 assessed as colony forming units at 500 ug/ml measured after 3 hr by serial dilution method (reference value: 141.66 +/- 7.5 10^8CFU)
Staphylococcus aureus [21] = experiment: Antibacterial activity against Staphylococcus aureus ATCC 25923 assessed as colony forming units at 10 ug/ml measured after 6 hrs by serial dilution method (reference value: 65.66 +/- 3.51 10^6CFU)
Staphylococcus aureus [22] = experiment: Antibacterial activity against Staphylococcus aureus ATCC 25923 assessed as colony forming units at 200 ug/ml measured after 6 hrs by serial dilution method (reference value: 65.66 +/- 3.51 10^6CFU)
Staphylococcus aureus [23] = experiment: Antibacterial activity against Staphylococcus aureus ATCC 25923 assessed as colony forming units at 300 ug/ml measured after 6 hrs by serial dilution method (reference value: 65.66 +/- 3.51 10^6CFU); summary of the method: as §1
Staphylococcus aureus [24] = experiment: Antibacterial activity against Staphylococcus aureus ATCC 25923 assessed as colony forming units at 10 ug/ml measured after 24 hrs by serial dilution method (reference value: 77.66 +/- 5.13 10^6CFU)
Staphylococcus aureus [25] = experiment: Antibacterial activity against Staphylococcus aureus ATCC 25923 assessed as colony forming units at 200 ug/ml measured after 24 hrs by serial dilution method (reference value: 77.66 +/- 5.13 10^6CFU)
Staphylococcus aureus [26] = experiment: Antibacterial activity against Staphylococcus aureus ATCC 25923 assessed as colony forming units at 300 ug/ml measured after 24 hrs by serial dilution method (reference value: 77.66 +/- 5.13 10^6CFU)
Staphylococcus aureus [27] = experiment: Antibacterial activity against methicillin-resistant Staphylococcus aureus ATCC 43300 assessed as colony forming units at 50 ug/ml measured after 6 hrs by serial dilution method (reference value: 64.33 +/- 3.51 10^6CFU); summary of the method: as §1
Staphylococcus aureus [28] = experiment: Antibacterial activity against methicillin-resistant Staphylococcus aureus ATCC 43300 assessed as colony forming units at 50 ug/ml measured after 24 hrs by serial dilution method (reference value: 74 +/- 2 10^6CFU); summary of the method: as §1
Staphylococcus aureus [29] = experiment: Antibacterial activity against methicillin-resistant Staphylococcus aureus ATCC 43300 assessed as colony forming units at 100 ug/ml measured after 24 hrs by serial dilution method (reference value: 74 +/- 2 10^6CFU); summary of the method: as §1

`Cc1ccc(O)c(NC(=O)/C=C/c2ccc(O)c(O)c2)c1` was tested, and the Activity (Staphylococcus aureus [1]) was “Dose-dependent effect”, the Activity (Staphylococcus aureus [2]) was “Dose-dependent effect” and the Activity [3] was 63.8%. The Activity [4] was 45.6%, the Activity (Staphylococcus aureus [5]) was 64.8% and the Activity (Staphylococcus aureus [6]) was 100%. For the same compound, the Activity [7] was 65.66 ×10³ CFU, the Activity [8] was 25.33 ×10³ CFU and the Activity [9] was 58 ×10³ CFU. The Activity [10] was 45.66 ×10³ CFU, the Activity [11] was 15 ×10³ CFU and the Activity [12] was 0 ×10³ CFU. The Activity (Pseudomonas aeruginosa [13]) was 59.33 ×10⁸ CFU, the Activity (Pseudomonas aeruginosa [14]) was 0 ×10⁸ CFU and the Activity (Pseudomonas aeruginosa [15]) was 126 ×10⁸ CFU. For the same compound, the Activity (Pseudomonas aeruginosa [16]) was 112 ×10⁸ CFU, the Activity (Pseudomonas aeruginosa [17]) was 87 ×10⁸ CFU and the Activity (Pseudomonas aeruginosa [18]) was 38.33 ×10⁸ CFU. For the same compound, the Activity (Pseudomonas aeruginosa [19]) was 0 ×10⁸ CFU, the Activity (Pseudomonas aeruginosa [20]) was 0 ×10⁸ CFU and the Activity (Staphylococcus aureus [21]) was 25.66 ×10⁶ CFU. It also gave an Activity (Staphylococcus aureus [22]) of 4.66 ×10⁶ CFU, an Activity (Staphylococcus aureus [23]) of 0 ×10⁶ CFU and an Activity (Staphylococcus aureus [24]) of 63 ×10⁶ CFU. It also gave an Activity (Staphylococcus aureus [25]) of 0 ×10⁶ CFU, an Activity (Staphylococcus aureus [26]) of 0 ×10⁶ CFU and an Activity (Staphylococcus aureus [27]) of 27.33 ×10⁶ CFU. It also gave an Activity (Staphylococcus aureus [28]) of 26 ×10⁶ CFU and an Activity (Staphylococcus aureus [29]) of 15.66 ×10⁶ CFU.
In the case of `O=C(/C=C/c1ccc(O)c(O)c1)Nc1ccccc1Nc1ccccc1`, the Activity (Staphylococcus aureus [1]) is reported as “Dose-dependent effect”, the Activity (Staphylococcus aureus [2]) is reported as “Dose-dependent effect” and the Activity [3] is reported as 51.9%. It also gave an Activity [4] of 78.1%, an Activity (Staphylococcus aureus [5]) of 61.2% and an Activity (Staphylococcus aureus [6]) of 100%. For the same compound, the Activity [7] was 52.33 ×10³ CFU, the Activity [8] was 33.66 ×10³ CFU and the Activity [9] was 35.33 ×10³ CFU. The Activity [10] was 18.33 ×10³ CFU, the Activity [11] was 0 ×10³ CFU and the Activity [12] was 0 ×10³ CFU. For the same compound, the Activity (Pseudomonas aeruginosa [13]) was 50.33 ×10⁸ CFU, the Activity (Pseudomonas aeruginosa [14]) was 0 ×10⁸ CFU and the Activity (Pseudomonas aeruginosa [15]) was 115.33 ×10⁸ CFU. The Activity (Pseudomonas aeruginosa [16]) was 91.66 ×10⁸ CFU, the Activity (Pseudomonas aeruginosa [17]) was 53.66 ×10⁸ CFU and the Activity (Pseudomonas aeruginosa [18]) was 21.33 ×10⁸ CFU. The Activity (Pseudomonas aeruginosa [19]) was 0 ×10⁸ CFU, the Activity (Pseudomonas aeruginosa [20]) was 0 ×10⁸ CFU and the Activity (Staphylococcus aureus [21]) was 40 ×10⁶ CFU. The Activity (Staphylococcus aureus [22]) was 0 ×10⁶ CFU, the Activity (Staphylococcus aureus [23]) was 0 ×10⁶ CFU and the Activity (Staphylococcus aureus [24]) was 40 ×10⁶ CFU. It also gave an Activity (Staphylococcus aureus [25]) of 0 ×10⁶ CFU, an Activity (Staphylococcus aureus [26]) of 0 ×10⁶ CFU and an Activity (Staphylococcus aureus [27]) of 30.33 ×10⁶ CFU. The Activity (Staphylococcus aureus [28]) was 28.66 ×10⁶ CFU and the Activity (Staphylococcus aureus [29]) was 11.33 ×10⁶ CFU.
